In ChEMBL document CHEMBL4364289, “The structure-activity profile of mercaptobenzamides' anti-HIV activity suggests that thermodynamics of metabolism is more important than binding affinity to the target” (Eur J Med Chem, 2019):

Tests used:
[1] = (§1) Cytotoxicity against human CEM-SS cells assessed as reduction in cell viability incubated for 6 days by […]; assay type: cell-based; details: CEM-SS cells, read-out: TC50
In short: (§2)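 Uninfected CEM-SS cells (2.5 × 10³/well) in RPMI with 10% FBS, 2 mM L-glutamine, penicillin/streptomycin, exposed to six serial compound concentrations for 6 days at 37 °C, 5% CO2. Viability read by XTT staining (OD 450/650 nm); TC50 derived from percent viability of uninfected drug-control wells.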

[2] = Dissociation constant, pKa of compound; assay type: physicochemical
[3] = Drug metabolism of compound in phosphate buffer incubated for 12 hrs in presence of acetyl-1,2,13C2 CoA by 13C-NMR spectrometric method
In short: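 Thiol and acetyl-1,2-13C2 CoA at 10:1 stoichiometric ratio incubated in degassed (helium-sparged) 0.1 M phosphate buffer pH 7.0 (4:1 H2O/D2O) with 2% DMF, 37 °C, 12 h in a sealed NMR tube. Equilibrium confirmed by 13C NMR monitoring; equilibrium constant for thiol–thioester exchange determined from spectra.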

[4] = Selectivity index, ratio of TC50 for human CEM-SS cells to EC50 for HIV1 RF infected in human CEM-SS cells; assay type: toxicity, cell-based; details: for selectivity ratio: CEM-SS cells, read-out: Selectivity Index
In short: (§3)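 CEM-SS cells (2.5 × 10³/well) in RPMI with 10% FBS, 2 mM L-glutamine, penicillin/streptomycin; six serial compound concentrations added with HIV-1 RF titered to give 85–95% cell killing at day 6. AZT run in parallel as positive control. Incubated 6 days at 37 °C, 5% CO2; viability by XTT (OD 450/650 nm). EC50 from percent CPE reduction; SI = TC50/EC50.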

[5] = system: Human immunodeficiency virus 1; test: Antiviral activity against HIV1 RF infected in human CEM-SS cells assessed as inhibition of viral replication incubated for 6 days by XTT assay; assay type: functional, organism-based; in short: as §3
[6] = Drug metabolism of compound in glutathione assessed as 2-(3-amino 3-oxopropylcarbamoyl)benzenethiolate formation
[7] = Drug metabolism of compound in nucleophilic proteinogenic cysteines assessed as 2-(3-amino 3-oxopropylcarbamoyl)benzenethiolate formation
[8] = Prodrug activation in human PBMC cells assessed as 2-(3-amino 3-oxopropylcarbamoyl)benzenethiolate formation; assay type: cell-based
CEM-SS = test: as §1; assay type: cell-based; details: cem-ss, 144 h, read-out: TC50 (the source's name); in short: as §2
[9] = Human immunodeficiency virus 1, RF, CEM-SS, 144 h

Row | SMILES | CC50 at 144 h [1] | EC50 [5, 9] | selectivity ratio [4] | also measured
1 | CCCC(=O)OCSc1ccc(OC(F)(F)F)cc1C(=O)NC(C)(C)C(N)=O | < 56.1 µM | – | – | –
2 | NC(=O)CCNC(=O)c1ccccc1S | – | – | – | pKa [2]: 5.83; Ke [3]: 0.0023
3 | CCCC(=O)OCSc1ccccc1C(=O)N[C@H]1CCC[C@@H]1C(N)=O (racemic) | 31.2 µM | – | – | Selectivity Index [4]: 34.7; EC50 [5]: 0.9 µM
4 | NC(=O)CCNC(=O)c1cccc(S)c1 | > 100 µM | > 100 µM | – | –
5 | CCCC(=O)OCSc1ccccc1C(N)=O | 12.4 µM | > 100 µM | – | –
6 | CCCC(=O)OCSc1ccccc1CC(=O)NCC(N)=O | > 100 µM | > 100 µM | – | –
7 | CCCC(=O)OCSc1ccccc1C(=O)NCCCCCCNC(C)=O | 8 µM | 1.5 µM | 5.33 | –
8 | CCCC(=O)OCSc1ccccc1C(=O)NCCCC(N)=O | 56.6 µM | 1.2 µM | 47.2 | –
9 | CCCC(=O)OC[Se]c1ccccc1C(=O)NCCC(N)=O | 10.5 µM | 8.6 µM | 1.22 | –
10 | CC(=O)Sc1ccccc1C(=O)NCCC(N)=O | – | – | – | Ka [6]: 84 M⁻¹ s⁻¹; Ka [7]: 84 M⁻¹ s⁻¹
11 | CCCC(=O)OCSc1ccc(OC)cc1C(=O)NCCC(N)=O | > 100 µM | 1.5 µM | – | –
12 | CCCC(=O)OCSc1ccccc1C(=O)NCCCCCCC(N)=O | 10.4 µM | 1 µM | 10.4 | –
13 | CCCC(=O)OCSc1ccccc1C(=O)N1CCC[C@H]1C(N)=O | > 100 µM | > 100 µM | – | –
14 | CCCC(=O)OCSc1ccccc1C(=O)NCC(=O)NCC(=O)OC | > 100 µM | 4.9 µM | > 20.4 | –
15 | CCCC(=O)OCSc1ccccc1C(=O)N[C@@H]1CCC[C@H]1C(N)=O | 43.7 µM | 1.7 µM | 25.7 | –
16 | CCCC(=O)OCSc1ccccc1C(=O)NCCC(N)=O | > 100 µM | 2.4 µM | – | Drug metabolism [8]: Metabolite_Detected
17 | CCCC(=O)OCSc1ccccc1C(=O)Nc1cccc(C(N)=O)c1 | 17.5 µM | 1.2 µM | 14.6 | –
18 | CCCC(=O)OCSc1ccccc1C(=O)N[C@H]1CCC[C@H]1C(N)=O (racemic) | 89.9 µM | 5.32 µM | 16.9 | –
19 | CCCC(=O)OCSc1ccccc1C(=O)N(C)CC(N)=O | 55.3 µM | > 100 µM | – | –
20 | CCCCCNC(=O)CNC(=O)c1ccccc1SCOC(=O)CCC | 24.8 µM | 10.3 µM | 2.41 | –
21 | CCCC(=O)OCSc1ccccc1C(=O)NCC(=O)NC(C)C | 92 µM | 5 µM | 18.4 | –
22 | CCCC(=O)OCSc1ccccc1C(=O)N[C@@H]1CCC[C@@H]1C(N)=O | 90 µM | 1.8 µM | 50 | –
23 | CCCC(=O)OCSc1ccccc1C(=O)NCC(=O)NCCN(C)C | 76.9 µM | 6.6 µM | 11.6 | –
24 | CCCC(=O)OCSc1c(F)cccc1C(=O)NCCC(N)=O | – | > 100 µM | – | –
25 | CCCC(=O)OCSc1ccccc1C(=O)NCCCCNC(C)=O | 17.4 µM | 0.57 µM | 30.5 | –

Row | SMILES | CC50 at 144 h [1] | EC50 [5, 9] | selectivity ratio [4] | also measured
26 | CCCC(=O)OC[Se]c1ccccc1C(=O)NCC(N)=O | 6.8 µM | > 100 µM | – | –
27 | CCCC(=O)OCSc1ccccc1C(=O)N(C)CC(=O)NC | 62.5 µM | > 100 µM | – | –
28 | CCCC(=O)OCSc1ccccc1C(=O)Nc1ccc(C(N)=O)cc1 | 39 µM | 1.6 µM | 24.4 | –
29 | CCCC(=O)OCSc1ccccc1C(=O)NCC(=O)NC | > 100 µM | 1.4 µM | > 71.4 | –
30 | CCCC(=O)OCSc1ccccc1C(=O)NCCNC(C)=O | 91.9 µM | 2.6 µM | 35.3 | –
31 | CCCC(=O)OCSc1ccccc1C(=O)N(C)CC(=O)N(C)C | 57.3 µM | > 100 µM | – | –
32 | C#CCNC(=O)CNC(=O)c1ccccc1SCOC(=O)CCC | 95.4 µM | 4.7 µM | 20.3 | –
33 | CCCC(=O)OCSc1ccccc1C(=O)NCCCCC(N)=O | 51.7 µM | 3.7 µM | 14 | –
34 | CCCC(=O)OCSc1ccccc1C(=O)NC | 5.7 µM | > 100 µM | – | –
35 | CCCC(=O)OCSc1ccccc1C(=O)NCC(=O)NCc1ccccc1 | 29.3 µM | 4.8 µM | 6.1 | –
36 | CCCC(=O)OCSc1ccccc1C(=O)NCCCCCC(N)=O | 16.3 µM | 3.1 µM | 5.26 | –
37 | CCCC(=O)OCSc1ccccc1C(=O)Nc1ccccc1C(N)=O | 50.1 µM | 5.1 µM | 9.82 | –
38 | CCCC(=O)OCSc1ccccc1C(=O)NCC(=O)N(C)C | 38.3 µM | 4.7 µM | 8.15 | –
39 | CCCC(=O)OCSc1ccccc1C(=O)NCCCCCNC(C)=O | 9.2 µM | 3.9 µM | 2.36 | –
40 | CCCC(=O)OCSc1ccccc1C(=O)OCC(N)=O | 82.1 µM | > 100 µM | – | –
41 | CCCC(=O)OCSc1ccccc1C(=O)NCC(N)=O | > 100 µM | 2.9 µM | – | –
42 | CCCC(=O)OCSc1ccccc1C(=O)NCC(=O)NCC(N)=O | > 100 µM | 27.5 µM | > 3.64 | –
43 | CCCC(=O)OCSc1ccccc1C(=O)N[C@H]1CCC[C@@H]1C(N)=O | – | – | – | Selectivity Index [4]: 15; CC50 (CEM-SS): 43.3 µM; EC50 [5]: 2.9 µM
44 | CCCC(=O)OCSc1ccccc1C(=O)N[C@H]1CCC[C@H]1C(N)=O | – | – | – | Selectivity Index [4]: 28.3; CC50 (CEM-SS): 84.8 µM; EC50 [5]: 3 µM
45 | CCCC(=O)OCSc1c(C)cccc1C(=O)NCCC(N)=O | – | > 100 µM | – | –
46 | CCCC(=O)OCSc1ccccc1C(=O)NCC(=O)NC(C)(C)C | 46.8 µM | 9.1 µM | 5.14 | –
47 | CCCC(=O)OCSc1ccccc1C(=O)NC1(C(N)=O)CCCC1 | > 100 µM | < 8.2 µM | – | –
48 | CCCC(=O)OCSc1ccccc1C(=O)NCCCNC(C)=O | 21.1 µM | 1.1 µM | 19.2 | –
49 | CCCC(=O)OCSc1ccccc1C(=O)NCC(=O)OC | 27.3 µM | > 100 µM | – | –
